The source of these data is ChEMBL document CHEMBL1138683 (J Med Chem, 2004).

Series [1] can be described thus: Anti convulsant activity administered intra peritoneally to mouse for toxicity at 4 hr with dose of 100 mg/kg; 4/4= No of animals exhibiting toxicity /No of animals tested. It is filed as organism-based. Further details: dose 100 mg/kg. As to conditions: in vivo, ip.
Series [2] in a line: Anti convulsant activity administered intra peritoneally to mouse for toxicity at 4 hr with dose of 30 mg/kg; 0/2= No of animals exhibiting toxicity /No of animals tested. As to conditions: in vivo, ip. Set-up: dose 30 mg/kg. It is filed as organism-based.
A short description of series [3]: Anti convulsant activity administered intra peritoneally to mouse for toxicity at 4 hr with dose of 300 mg/kg; 2/2= No of animals exhibiting toxicity /No of animals tested. Set-up: dose 300 mg/kg. In kind it is organism-based. As to conditions: in vivo, ip.
The nature of series [4]: Anti convulsant activity administered intra peritoneally to mouse for toxicity at 0.5 hr with dose of 30 mg/kg; 0/4= No of animals exhibiting toxicity /No of animals tested. It is filed as organism-based. Further details: dose 30 mg/kg. As to conditions: in vivo, ip.
Series [5] can be described thus: Anti convulsant activity administered intra peritoneally to mouse for toxicity at 0.5 hr with dose of 100 mg/kg; 7/8= No of animals exhibiting toxicity /No of animals tested. It is filed as organism-based. Further details: dose 100 mg/kg. As to conditions: in vivo, ip.
Series [6] can be described thus: Anti convulsant activity administered intra peritoneally to mouse for toxicity at 0.5 hr with dose of 300 mg/kg; 4/4= No of animals exhibiting toxicity /No of animals tested. In kind it is organism-based. As to conditions: in vivo, ip. Further details: dose 300 mg/kg.
For series [7], the system named is Mus musculus. Put plainly: Anti convulsant activity administered intra peritoneally to mouse at maximal electroshock test at 4 hr after the drug administered with dose of 30 mg/kg; 0/1= No of animals protected /No of animals tested. In kind it is functional. A general note: Protection in the maximal electroshock model is a classic sign of anticonvulsant action.

In series [8] the test system is Mus musculus. Briefly: Anti convulsant activity administered intra peritoneally to mouse at maximal electroshock test at 4 hr after the drug administered with dose of 100 mg/kg; 0/3= No of animals protected /No of animals tested. In kind it is functional.
Series [9] has as its system Mus musculus. Put plainly: Anti convulsant activity administered intra peritoneally to mouse at maximal electroshock test at 4 hr after the drug administered with dose of 300 mg/kg; 1/1= No of animals protected /No of animals tested. It is filed as functional.
The test system of series [10] is Mus musculus. Briefly: Anti convulsant activity administered intra peritoneally to mouse at maximal electroshock test at 0.5 h after the drug administered with dose of 30 mg/kg; 0/1= No of animals protected /No of animals tested. It is filed as functional.
Series [11] has as its system Mus musculus. Briefly: Anti convulsant activity administered intra peritoneally to mouse for subcutaneous metrazol test at 4 hr after the drug administered with dose of 30 mg/kg; 0/1= No of animals protected /No of animals tested. It is filed as functional. As to conditions: route intraperitoneal.
The subject of series [12] is Mus musculus. Put plainly: Anti convulsant activity administered intra peritoneally to mouse at maximal electroshock test at 0.5 hr after the drug administered with dose of 300 mg/kg; 1/1= No of animals protected /No of animals tested. In kind it is functional.
Series [13] deals with Mus musculus. Put plainly: Anti convulsant activity administered intra peritoneally to mouse for subcutaneous metrazol test at 0.5 hr with dose of 30 mg/kg; 0/1= No of animals protected /No of animals tested. It is filed as functional.
The subject of series [14] is Mus musculus. Put plainly: Anti convulsant activity administered intra peritoneally to mouse for toxicity at 4 hr with dose of 30 mg/kg; 1/3= No of animals exhibiting toxicity /No of animals tested. It is filed as functional.
The nature of series [15]: Quantitative Anticonvulsant activity administered intraperitoneally to mouse for toxicity. As to conditions: in vivo, ip. In short, it runs like this:
(§1)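 Mice dosed intraperitoneally with compound dissolved or suspended in 0.5% methylcellulose (0.01 mL per gram body weight). […] Protective index calculated as TD50/ED50 for each seizure test.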

Series [16] can be described thus: Anti convulsant activity administered intra peritoneally to mouse for toxicity at 4 hr with dose of 100 mg/kg; 0/4= No of animals exhibiting toxicity /No of animals tested. In kind it is organism-based. Set-up: dose 100 mg/kg. As to conditions: in vivo, ip.
Series [17] is described as follows: Anti convulsant activity administered intra peritoneally to mouse for toxicity at 4 hr with dose of 300 mg/kg; 1/2= No of animals exhibiting toxicity /No of animals tested. It is filed as organism-based. Set-up: dose 300 mg/kg. As to conditions: in vivo, ip.
Series [18] in a line: Anti convulsant activity administered intra peritoneally to mouse for toxicity at 0.5 hr with dose of 100 mg/kg; 0/8= No of animals exhibiting toxicity /No of animals tested. It is filed as organism-based. As to conditions: in vivo, ip. Further details: dose 100 mg/kg.
The nature of series [19]: Anti convulsant activity administered intra peritoneally to mouse for toxicity at 0.5 hr with dose of 300 mg/kg; 0/4= No of animals exhibiting toxicity /No of animals tested. As to conditions: in vivo, ip. In kind it is organism-based. Further details: dose 300 mg/kg.
The test system of series [20] is Mus musculus. Briefly: Anti convulsant activity administered intra peritoneally to mouse at maximal electroshock test at 4 hr after the drug administered with dose of 100 mg/kg; 0/1= No of animals protected /No of animals tested. In kind it is functional.
Series [21] relates to Mus musculus. Put plainly: Anti convulsant activity administered intra peritoneally to mouse at maximal electroshock test at 0.5 hr after the drug administered with dose of 100 mg/kg; 3/3= No of animals protected /No of animals tested. It is filed as functional.
In series [22] the test system is Mus musculus. Put plainly: Anti convulsant activity administered intra peritoneally to mouse for subcutaneous metrazol test at 4 hr after the drug administered with dose of 100 mg/kg; 0/1= No of animals protected /No of animals tested. It is filed as functional.
For series [23], the system named is Rattus norvegicus. Put plainly: Quantitative Anticonvulsant activity administered orally to rat for subcutaneous metrazol test. It is filed as functional. In short, it runs like this: (§2)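 Oral dosing in rats with compound dissolved or suspended in 0.5% methylcellulose (0.04 mL per 10 g body weight). […] Protective index taken as TD50/ED50 for each test.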
The test system of series [24] is Rattus norvegicus. Briefly: Anticonvulsant activity after oral administration of 30 mg/kg dose after 4 hr in rats; + means 25% of the animals protected. It is filed as functional, organism-based. Further details: dose 30 mg/kg. In short, it runs like this:
(§3)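 Oral dosing of rats at a single dose, compound dissolved or suspended in 0.5% methylcellulose. Protection in the MES or scMet test checked 15 min, 30 min, 1 h, 2 h and 4 h after dosing. Scored as 25/50/75/100% of animals protected (+ to ++++), – for none.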

For series [25], the system named is Rattus norvegicus. Briefly: Anticonvulsant activity after oral administration of 30 mg/kg dose after 2 hr in rats; ++++ means 100% of the animals protected. It is filed as functional, organism-based. Further details: dose 30 mg/kg. In a few lines:
as §3

Series [26] deals with Rattus norvegicus. Put plainly: Anticonvulsant activity after oral administration of 30 mg/kg dose after 30 min in rats; ++ means 50% of the animals protected. Set-up: dose 30 mg/kg. It is filed as functional, organism-based. In a few lines:
as §3

For series [27], the system named is Rattus norvegicus. Briefly: Anticonvulsant activity after oral administration of 50 mg/kg dose after 30 min in rats; ++ means 50% of the animals protected. In kind it is functional, organism-based. Set-up: dose 50 mg/kg. In a few lines: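 Rats dosed orally with compound dissolved or suspended in 0.5% methylcellulose (0.04 mL per 10 g body weight). Anticonvulsant protection (MES or scMet) and toxicity scored at 15 min, 30 min, 1 h, 2 h and 4 h after dosing. Graded in steps of 25% of animals protected or showing toxicity.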

The test system of series [28] is Mus musculus. Put plainly: Quantitative Anticonvulsant activity administered intraperitoneally to mouse for protective index in subcutaneous metrazol test. It is filed as functional. In short, it runs like this:
as §1

Series [29] has as its system Rattus norvegicus. Briefly: Anticonvulsant activity after oral administration of 30 mg/kg dose after 15 min in rats;+means 25% of the animals protected. It is filed as functional, organism-based. Set-up: dose 30 mg/kg. In a few lines: as §3
Series [30] concerns Rattus norvegicus. Put plainly: Anticonvulsant activity after oral administration of 30 mg/kg dose after 1 hr in rats; +++ means 75% of the animals protected. It is filed as functional, organism-based. Further details: dose 30 mg/kg. In short, it runs like this: as §3
Series [31] deals with Rattus norvegicus. Briefly: Quantitative Anticonvulsant activity administered orally to rat at maximal electro shock test; the interval in parenthesis stands for 95% confidence interval. As to conditions: po. It is filed as functional. In a few lines:
as §2

For series [32], the system named is Mus musculus. Briefly: Quantitative Anticonvulsant activity administered intraperitoneally to mouse for maximal electro shock test; The interval in parenthesis stands for 95% confidence interval. It is filed as functional. As to conditions: ip. In a few lines:
as §1

Series [33] concerns Mus musculus. Put plainly: Anti convulsant activity administered intra peritoneally to mouse for subcutaneous metrazol test at 4 hr with dose of 300 mg/kg; 3/5= No of animals protected /No of animals tested. It is filed as functional.
Series [34] concerns Mus musculus. Put plainly: Anti convulsant activity administered intra peritoneally to mouse for subcutaneous metrazol test at 0.5 h with dose of 300 mg/kg; 0/1= No of animals protected /No of animals tested. In kind it is functional.
In series [35] the test system is Mus musculus. Put plainly: Anticonvulsant activity administered intraperitoneally to mouse for toxicity at 4 hr with dose of 30 mg/kg. In kind it is functional. As to conditions: route intraperitoneal. In short, it runs like this:
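Mice given compound i.p. at 30, 100 or 300 mg/kg, dissolved or suspended in 0.5% methylcellulose. Toxicity scored 0.5 h and 4 h after dosing, recorded as number of animals showing toxicity per number tested.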

Series [36] relates to Rattus norvegicus. Put plainly: Quantitative Anticonvulsant activity administered orally to rat for protective index in subcutaneous metrazol test. It is filed as functional. In a few lines: as §2
In series [37] the test system is Rattus norvegicus. Put plainly: Quantitative Anticonvulsant activity administered orally to rat for protective index in maximal electro shock test;TD50/ED50. In kind it is functional. In short, it runs like this: as §2
Series [38] relates to Mus musculus. Put plainly: Quantitative Anticonvulsant activity administered intraperitoneally to mouse for protective index in maximal electro shock test;TD50/ED50. It is filed as functional. In a few lines:
as §1

Series [39] deals with Rattus norvegicus. Put plainly: Anticonvulsant activity after oral administration of 50 mg/kg dose after 15 min in rats; +++ means 75% of the animals protected. It is filed as functional, organism-based. Set-up: dose 50 mg/kg. In a few lines: as §3

One may read the TD50 as the 50% point of the dose-response relation for the toxic effect studied. High values mean lower toxicity, low ones greater toxicity. One may read the ED50 as the dose that gives a 50% effect, or the effect in half of the subjects.

For `CC1(C)C(C(=O)N=C(N)N)C1(C)C`, the Toxicity in series [1] amounted to 4; in series [2], 0; in series [3] it was 2; in series [4], 0; in [5], 7; in series [6] it was 4. For the same compound, the Activity stood at 0 in [7]; 0 in [8]; 1 in series [9]; 0 in series [10]; 0 in [11]; 1 in series [12]. For the same compound, the Activity in [13] is listed as 0; in [14], 1.

Take `CC1(C)C(C(=O)NC(N)=O)C1(C)C` [2,2,3,3-TETRAMETHYLCYCLOPROPANECARBONYLUREA]: the TD50 in [15] amounted to 168 mg/kg. Besides, the Toxicity is 0 in [16]; 1 in [17]; 0 in [4]; 0 in series [18]; 0 in [19]; 0 in [35]. For the same compound, the Activity in series [7] is 0; in series [20], 0; in series [8], 0; in series [9], 1; in [10], 0; in series [11], 0. Besides, the Activity in [21] was 3; in series [12], 1; in [22], 0; in [24] it was 100% of the animals protected; in [25] it was 100% of the animals protected; in series [26] it was 100% of the animals protected. Further, the Activity in series [27] is listed as 100% of the animals protected; in series [29], 100% of the animals protected; in [30], 100% of the animals protected; in series [33], 3; in [13], 0; in series [34], 0. In [36], this compound yielded an Activity of 5.9. For the same compound, the figures for the ED50 in [23], in series [31] and in [32] were 92 mg/kg, 29 mg/kg and 90 mg/kg, respectively. In [28], this compound gave an Anticonvulsant of 1.6. For the same compound, the Ratio was 18.5 in [37] and 1.9 in series [38]. Besides, the “Anticonvulsant Activity” value in series [39] is reported as 75% of the animals protected.
